Test results: ChEMBL document CHEMBL2021920, “Design, synthesis and biological evaluation of thiazole- and indole-based derivatives for the treatment of type II diabetes” (Eur J Med Chem, 2012)
Active and inactive are the calls of the source. The rule behind the calls is not given here.

Assays:
Mus musculus [1] = experiment: Antidiabetic effect in high-fat diet fed C57BL/6J mouse obesity model assessed as improvement in glucose metabolism level at 50 mg/kg, po dosed once daily measured after 8 weeks by glucose tolerance test; format: functional, organism-based; design: dose 50 mg/kg
In short: (§1)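 Diet-induced obese C57BL/6J animals were fed a 60% fat diet for 8 weeks, then dosed orally with 50 mg/kg daily (suspension in Tween 80 and 5% saline) or vehicle, n = 8 per group. After a 12 h fast they received either an oral glucose load of 0.5 g/kg (5% glucose) or ip insulin at 2 U/Kg in saline. Blood glucose was read by glucose meter at 0, 15, 30, 60, 90 and 120 min.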

Mus musculus [2] = experiment: Antidiabetic effect in high-fat diet fed C57BL/6J mouse obesity model assessed as reduction in plasma triglyceride level at 50 mg/kg, po dosed once daily measured after 8 weeks relative to untreated control; format: functional; details: 1344 h
In short: (§2)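 Obese C57BL/6J animals on a 60% fat diet were given 50 mg/kg orally each day (suspension in Tween 80/5% saline) or vehicle, n = 8 per group. After 8 weeks, heart blood was taken under anaesthesia and spun at 5,000 g for 15 min at 4 °C. Plasma glucose, TG, TC and ALT were measured on a biochemistry analyzer.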

Mus musculus [3] = experiment: Antidiabetic effect in high-fat diet fed C57BL/6J mouse obesity model assessed as reduction in plasma alanine aminotransferase level at 50 mg/kg, po dosed once daily measured after 8 weeks relative to untreated control; format: functional; details: 1344 h; in short: as §2
Mus musculus [4] = experiment: Antidiabetic effect in high-fat diet fed C57BL/6J mouse obesity model assessed as reduction in plasma total cholesterol level at 50 mg/kg, po dosed once daily measured after 8 weeks relative to untreated control; format: functional; details: 1344 h; in short: as §2
Mus musculus [5] = experiment: Antidiabetic effect in high-fat diet fed C57BL/6J mouse obesity model assessed as increase in insulin sensitivity level at 50 mg/kg, po dosed once daily measured after 8 weeks by insulin tolerance test; format: functional, organism-based; design: dose 50 mg/kg; in short: as §1
[6] = biological target: Fatty acid-binding protein, adipocyte (Mus musculus) (UniProt P04117); experiment: Inhibition of mouse ap2 by fluorescent 1,8-anilino-8-naphthalene sulfonate assay; details: read-out: Ki(app)
Fatty acid-binding protein, adipocyte (Mus musculus), sequence (P04117 whole entry, looked up): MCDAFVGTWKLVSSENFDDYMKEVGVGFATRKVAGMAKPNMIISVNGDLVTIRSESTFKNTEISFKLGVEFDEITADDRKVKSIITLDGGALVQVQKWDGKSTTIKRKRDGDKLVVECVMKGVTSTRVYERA

Mus musculus [7] = experiment: Antidiabetic effect in high-fat diet fed C57BL/6J mouse obesity model assessed as weight gain incidence at 50 mg/kg, po dosed once daily measured after 8 weeks relative to untreated control; format: functional
In short: (§3)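 C57BL/6J animals were kept on a 60% fat diet, or on normal food, for 8 weeks. High-fat groups were dosed orally at 50 mg/kg once daily (suspension in Tween 80/5% saline) or given vehicle, n = 8 per group. Body weight and food intake were followed over the study period.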

RAW264.7 = experiment: Inhibition of LPS-stimulated TNFalpha production in mouse RAW264.7 cells at […] dosed simultaneously with LPS measured 24 hrs post dose by ELISA; format: functional
In short: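 RAW 264.7 macrophages were seeded and grown for 24 h. Test agents were then added together with LPS, and cells were incubated for a further 24 h before TNF-α output was determined. Results are expressed as percent inhibition.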

Mus musculus [8] = experiment: Antidiabetic effect in high-fat diet fed C57BL/6J mouse obesity model assessed as reduction in liver fat deposition at 50 mg/kg, po dosed once daily measured after 8 weeks by H&E staining; format: functional, organism-based; design: dose 50 mg/kg
In short: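 Livers came from high-fat-fed C57BL/6J animals that had 8 weeks of daily oral dosing at 50 mg/kg or vehicle. Tissue was fixed in 4% buffered formalin, embedded in paraffin or OCT, and serially sectioned. Sections were stained with H&E to assess fat deposition.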

Mus musculus [9] = experiment: Effect on food intake in high-fat diet fed C57BL/6J mouse obesity model at 50 mg/kg, po dosed once daily measured after 8 weeks relative to untreated control; format: functional, organism-based; design: dose 50 mg/kg; in short: as §3
Mus musculus [10] = experiment: Antidiabetic effect in high-fat diet fed C57BL/6J mouse obesity model assessed as reduction in blood glucose at 50 mg/kg, po dosed once daily measured after 8 weeks relative to untreated control; format: functional, organism-based; design: dose 50 mg/kg; in short: as §2

**Q.** How did the Activity (Mus musculus [1]) turn out when O=C(O)/C=C/c1cn(Cc2ccccc2F)c2ccccc12 was run?
**A.** The Activity was “Active”.

**Q.** What about the inhibition in vivo at 50 mg/kg (Mus musculus [2]) of the same molecule?
**A.** The inhibition in vivo at 50 mg/kg was 27.1%.

**Q.** What about the inhibition in vivo at 50 mg/kg (Mus musculus [3]) of the same molecule?
**A.** Its inhibition in vivo at 50 mg/kg is 26.7%.

**Q.** What about the inhibition in vivo at 50 mg/kg (Mus musculus [4]) of the same molecule?
**A.** The inhibition in vivo at 50 mg/kg was 38.5%.

**Q.** And the Activity (Mus musculus [5])?
**A.** The Activity was “Active”.

**Q.** What about the Ki [6] of the same molecule?
**A.** The Ki was 33 nM.

**Q.** What about the Activity (Mus musculus [7]) of the same molecule?
**A.** The Activity was 21.18%.

**Q.** What about the “inhibition (INH)” value (RAW264.7) of the same molecule?
**A.** Its value is 95.47%.

**Q.** What about the Activity (Mus musculus [8]) of the same molecule?
**A.** Its Activity is “Active”.

**Q.** What about the Activity (Mus musculus [9]) of the same molecule?
**A.** The Activity was “inactive”.

**Q.** What about the Activity (Mus musculus [10]) of the same molecule?
**A.** The Activity was “Active”.

**Q.** How did the “inhibition (INH)” value (RAW264.7) turn out when O=C(O)Cc1cn(Cc2ccccc2F)c2ccccc12 was run?
**A.** Its value is 24.72%.

**Q.** For Cc1ccc2c(c1)c(/C=C/C(=O)O)cn2Cc1ccccc1F, which “inhibition (INH)” value (RAW264.7) is on record?
**A.** The value was 11.18%.

**Q.** How did the “inhibition (INH)” value (RAW264.7) turn out when O=C(O)Cc1cn(Cc2ccc(F)cc2)c2ccccc12 was run?
**A.** Its value is 92.24%.

**Q.** For O=C(O)/C=C/c1cn(Cc2ccccc2)c2ccccc12, which “inhibition (INH)” value (RAW264.7) is on record?
**A.** Its value is 18.17%.

**Q.** Which “inhibition (INH)” value (RAW264.7) does the source give for Cc1ccc(Cn2cc(/C=C/C(=O)O)c3ccccc32)cc1 here?
**A.** The value was 66.56%.

**Q.** How did the “inhibition (INH)” value (RAW264.7) turn out when Cc1sc(NC(=O)CCC(=O)O)nc1-c1ccc(Cl)cc1 was run?
**A.** Its value is 27.14%.

**Q.** How did the inhibition (RAW264.7) turn out when Cc1ccc2c(c1)c(/C=C/C(=O)O)cn2Cc1cccc(F)c1 was run?
**A.** Its inhibition is “inactive”.

**Q.** For O=C(O)/C=C/c1cn(Cc2cccc(F)c2)c2ccccc12, which “inhibition (INH)” value (RAW264.7) is on record?
**A.** Its value is 36.36%.

**Q.** COc1ccc(-c2csc(NC(=O)CCC(=O)O)n2)cc1 was tested. Which inhibition (RAW264.7) did it give?
**A.** The inhibition was “inactive”.

**Q.** With O=C(O)/C=C/c1cn(Cc2ccc(F)cc2)c2ccccc12 as the molecule, how does the “inhibition (INH)” value (RAW264.7) read?
**A.** The value was 86.78%.

**Q.** O=C(O)CSCC(=O)Nc1nc(-c2ccc(Cl)cc2)cs1 was tested. Which “inhibition (INH)” value (RAW264.7) did it give?
**A.** Its value is 23.45%.

**Q.** Which “inhibition (INH)” value (RAW264.7) does the source give for O=C(O)CCC(=O)Nc1nc(-c2ccc(C(F)(F)F)cc2)cs1 here?
**A.** The value was 12.15%.

**Q.** Which “inhibition (INH)” value (RAW264.7) does the source give for Cc1sc(NC(=O)CCC(=O)O)nc1-c1ccccc1 here?
**A.** The value was 25.23%.

**Q.** Which “inhibition (INH)” value (RAW264.7) does the source give for O=C(O)CCC(=O)Nc1nc(-c2ccc(Cl)cc2)cs1 here?
**A.** The value was 41.22%.

**Q.** For O=C(O)CCC(=O)Nc1nc(-c2ccc(Cl)cc2Cl)cs1, which “inhibition (INH)” value (RAW264.7) is on record?
**A.** The value was 35.15%.

**Q.** O=C(O)CSCC(=O)Nc1nc(-c2ccc(C(F)(F)F)cc2)cs1 was tested. Which “inhibition (INH)” value (RAW264.7) did it give?
**A.** Its value is 37.26%.

**Q.** Which “inhibition (INH)” value (RAW264.7) does the source give for O=C(O)/C=C/c1cn(Cc2cccc3ccccc23)c2ccccc12 here?
**A.** Its value is 93.28%.

**Q.** Which “inhibition (INH)” value (RAW264.7) does the source give for COc1ccc2c(c1)c(/C=C/C(=O)O)cn2Cc1ccccc1F here?
**A.** The value was 86.67%.

**Q.** How did the inhibition (RAW264.7) turn out when Cc1ccccc1Cn1cc(/C=C/C(=O)O)c2ccccc21 was run?
**A.** Its inhibition is “inactive”.

**Q.** Which “inhibition (INH)” value (RAW264.7) does the source give for O=C(O)Cc1cn(Cc2ccccc2)c2ccccc12 here?
**A.** Its value is 52.17%.

**Q.** How did the “inhibition (INH)” value (RAW264.7) turn out when O=C(O)CSCC(=O)Nc1nc(-c2ccc([N+](=O)[O-])cc2)cs1 was run?
**A.** The value was 43.24%.

**Q.** O=C(O)Cc1cn(Cc2cccc(F)c2)c2ccccc12 was tested. Which inhibition (RAW264.7) did it give?
**A.** Its inhibition is “inactive”.

**Q.** With O=C(O)CCC(=O)Nc1nc(-c2ccccc2Cl)cs1 as the molecule, how does the “inhibition (INH)” value (RAW264.7) read?
**A.** The value was 8.56%.

**Q.** Which “inhibition (INH)” value (RAW264.7) does the source give for CCc1c(-c2ccccc2)c(-c2ccccc2)nn1-c1ccccc1-c1cccc(OCC(=O)O)c1 here?
**A.** Its value is 85.13%.

**Q.** With O=C(O)CSCC(=O)Nc1nc(-c2ccc(F)cc2)cs1 as the molecule, how does the “inhibition (INH)” value (RAW264.7) read?
**A.** Its value is 18.19%.

**Q.** With N#Cc1ccc(Cn2cc(/C=C/C(=O)O)c3ccccc32)cc1 as the molecule, how does the “inhibition (INH)” value (RAW264.7) read?
**A.** Its value is 31.46%.

**Q.** Cc1ccccc1Cn1cc(CC(=O)O)c2ccccc21 was tested. Which “inhibition (INH)” value (RAW264.7) did it give?
**A.** Its value is 14.29%.

**Q.** How did the “inhibition (INH)” value (RAW264.7) turn out when O=C(O)CCC(=O)Nc1nc(-c2ccc(Cl)c(Cl)c2)cs1 was run?
**A.** The value was 12.38%.

**Q.** For CC(C)c1ccc(Cn2cc(/C=C/C(=O)O)c3ccccc32)cc1, which “inhibition (INH)” value (RAW264.7) is on record?
**A.** Its value is 92.24%.

**Q.** O=C(O)CCC(=O)Nc1nc(-c2ccc(F)cc2)cs1 was tested. Which “inhibition (INH)” value (RAW264.7) did it give?
**A.** The value was 27.24%.

**Q.** With CC(C)(C)c1ccc(Cn2cc(/C=C/C(=O)O)c3ccccc32)cc1 as the molecule, how does the “inhibition (INH)” value (RAW264.7) read?
**A.** Its value is 50.18%.

**Q.** Which inhibition (RAW264.7) does the source give for Cc1c(/C=C/C(=O)O)c2ccccc2n1Cc1cccc(F)c1 here?
**A.** The inhibition was “inactive”.

**Q.** For Cc1c(/C=C/C(=O)O)c2ccccc2n1Cc1ccccc1F, which “inhibition (INH)” value (RAW264.7) is on record?
**A.** Its value is 93.27%.

**Q.** How did the “inhibition (INH)” value (RAW264.7) turn out when COc1ccc2c(c1)c(/C=C/C(=O)O)cn2Cc1ccc(F)cc1 was run?
**A.** Its value is 94.28%.

**Q.** Which “inhibition (INH)” value (RAW264.7) does the source give for Cc1ccc(-c2csc(NC(=O)CCC(=O)O)n2)cc1 here?
**A.** The value was 36.67%.

**Q.** With O=C(O)CCC(=O)Nc1nc(-c2ccc(F)c(F)c2)cs1 as the molecule, how does the “inhibition (INH)” value (RAW264.7) read?
**A.** Its value is 92.45%.

**Q.** Which “inhibition (INH)” value (RAW264.7) does the source give for O=C(O)/C=C/c1cn(Cc2ccc([N+](=O)[O-])cc2)c2ccccc12 here?
**A.** The value was 32.34%.

**Q.** O=C(O)CCC(=O)Nc1nc(-c2ccc3ccccc3c2)cs1 was tested. Which “inhibition (INH)” value (RAW264.7) did it give?
**A.** The value was 58.75%.

**Q.** How did the inhibition (RAW264.7) turn out when COc1ccc2c(c1)c(/C=C/C(=O)O)cn2Cc1cccc(F)c1 was run?
**A.** The inhibition was “inactive”.
